Here are results for 31 compounds from ChEMBL document CHEMBL4602720, “Degradation versus Inhibition: Development of Proteolysis-Targeting Chimeras for Overcoming Statin-Induced Compensatory Upregulation of 3-Hydroxy-3-methylglutaryl Coenzyme A Reductase” (J Med Chem, 2020).

Some results are limits rather than exact numbers.

This test deals with T1, Protein cereblon/3-hydroxy-3-methylglutaryl-coenzyme A reductase (Cricetulus griseus, UniProt P00347+G3H338).
T1 sequence (P00347 whole entry): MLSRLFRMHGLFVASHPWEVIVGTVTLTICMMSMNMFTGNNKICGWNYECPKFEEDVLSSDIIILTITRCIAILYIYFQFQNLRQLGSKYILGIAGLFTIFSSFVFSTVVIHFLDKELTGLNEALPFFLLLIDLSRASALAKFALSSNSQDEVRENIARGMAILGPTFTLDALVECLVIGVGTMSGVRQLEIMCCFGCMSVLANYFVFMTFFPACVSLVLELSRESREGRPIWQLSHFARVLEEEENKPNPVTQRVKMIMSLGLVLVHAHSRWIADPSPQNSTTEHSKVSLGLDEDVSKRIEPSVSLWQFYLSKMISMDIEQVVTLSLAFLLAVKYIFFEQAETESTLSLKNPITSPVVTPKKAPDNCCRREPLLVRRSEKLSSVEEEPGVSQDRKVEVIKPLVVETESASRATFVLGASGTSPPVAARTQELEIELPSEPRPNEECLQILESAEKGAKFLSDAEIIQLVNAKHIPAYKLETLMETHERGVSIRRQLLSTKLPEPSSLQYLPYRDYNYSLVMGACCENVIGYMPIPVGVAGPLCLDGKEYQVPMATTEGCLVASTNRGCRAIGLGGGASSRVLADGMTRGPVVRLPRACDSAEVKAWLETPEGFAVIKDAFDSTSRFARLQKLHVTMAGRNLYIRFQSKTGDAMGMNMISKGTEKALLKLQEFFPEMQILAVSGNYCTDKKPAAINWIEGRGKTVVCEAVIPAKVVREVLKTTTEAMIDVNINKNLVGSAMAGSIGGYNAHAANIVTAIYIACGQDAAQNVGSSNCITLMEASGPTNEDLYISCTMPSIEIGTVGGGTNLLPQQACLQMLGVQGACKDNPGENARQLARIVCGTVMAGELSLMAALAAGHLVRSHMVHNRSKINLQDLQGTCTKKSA
T1 sequence (G3H338 whole entry): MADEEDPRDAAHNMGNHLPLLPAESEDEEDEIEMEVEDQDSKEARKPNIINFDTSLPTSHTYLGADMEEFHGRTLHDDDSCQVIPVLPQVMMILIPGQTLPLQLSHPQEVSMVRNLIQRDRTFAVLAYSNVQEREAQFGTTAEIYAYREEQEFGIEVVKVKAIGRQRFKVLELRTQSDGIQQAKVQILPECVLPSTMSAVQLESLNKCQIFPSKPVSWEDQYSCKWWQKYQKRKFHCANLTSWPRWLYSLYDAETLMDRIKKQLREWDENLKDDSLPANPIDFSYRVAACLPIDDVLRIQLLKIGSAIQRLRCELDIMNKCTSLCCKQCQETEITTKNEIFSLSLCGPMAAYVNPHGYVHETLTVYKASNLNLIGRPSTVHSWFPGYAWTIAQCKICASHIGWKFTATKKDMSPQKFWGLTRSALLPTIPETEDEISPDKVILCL
Put plainly: Protac activity at CRBN/HMGCR in Insig-1/Insig-2 deficient Chinese hamster SRD15 cells assessed as induction of HMGCR degradation after 16 hrs by immunoblotting analysis. Summed up: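 SRD15 cells treated with compound at varying concentrations for 16 h, final DMSO ≤0.1%; RIPA lysates (Lowry protein) immunoblotted for HMGCR, densitometry normalized to actin, DMSO set to 1; DC50 = concentration giving 50% loss versus DMSO, fitted to dose-response curve, mean of 3 independent experiments.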
On the technique in general: A western blot detects proteins with antibodies after separation by electrophoresis.
For the compound `CC(C)c1c(C(=O)Nc2ccccc2)c(-c2cccc(OCCCCCCCc3cn(CCCCCCCNc4cccc5c4C(=O)N(C4CCC(=O)NC4=O)C5=O)nn3)c2)c(-c2ccc(F)cc2)n1CC[C@@H](O)C[C@@H](O)CC(=O)O` (stereo partly specified), the DC50 was determined as 500 nM. `CC(C)c1c(C(=O)Nc2ccccc2)c(-c2cccc(OCCCCc3cn(CCOCCOCCOCCOCCNc4cccc5c4C(=O)N(C4CCC(=O)NC4=O)C5=O)nn3)c2)c(-c2ccc(F)cc2)n1CC[C@@H](O)C[C@@H](O)CC(=O)O` (stereo partly specified): the half-maximal degradation concentration (DC50) was determined as 400 nM.

As for `CC(C)c1c(C(=O)Nc2ccccc2)c(-c2cccc(OCCCCCc3cn(CCOCCOCCOCCNc4cccc5c4C(=O)N(C4CCC(=O)NC4=O)C5=O)nn3)c2)c(-c2ccc(F)cc2)n1CC[C@@H](O)C[C@@H](O)CC(=O)O` (stereo partly specified), the DC50 is 1800 nM.

With `CC(C)c1c(C(=O)Nc2ccccc2)c(-c2cccc(OCCCc3cn(CCCCCCCOCCCc4cccc5c4CN(C4CCC(=O)NC4=O)C5=O)nn3)c2)c(-c2ccc(F)cc2)n1CC[C@@H](O)C[C@@H](O)CC(=O)O` (stereo partly specified), the 50% degradation concentration (DC50) is 600 nM. With `CC(C)c1c(C(=O)Nc2ccccc2)c(-c2cccc(OCCCc3cn(CCCCCCCOCC#Cc4cccc5c4CN(C4CCC(=O)NC4=O)C5=O)nn3)c2)c(-c2ccc(F)cc2)n1CC[C@@H](O)C[C@@H](O)CC(=O)O` (stereo partly specified), the 50% degradation concentration (DC50) is 700 nM. Consider `CC(C)c1c(C(=O)Nc2ccccc2)c(-c2cccc(OCCCc3cn(CCOCCOCCOCCNc4ccc5c(c4)C(=O)N(C4CCC(=O)NC4=O)C5=O)nn3)c2)c(-c2ccc(F)cc2)n1CC[C@@H](O)C[C@@H](O)CC(=O)O` (stereo partly specified), for which the 50% degradation concentration (DC50) was above 3000 nM. Regarding `CC(C)c1c(C(=O)Nc2ccccc2)c(-c2cccc(OCCCc3cn(CCCOCCCc4cccc5c4CN(C4CCC(=O)NC4=O)C5=O)nn3)c2)c(-c2ccc(F)cc2)n1CC[C@@H](O)C[C@@H](O)CC(=O)O` (stereo partly specified), the DC50 was above 3000 nM.

As for `CCN1C(=O)CCC(N2C(=O)c3cccc(NCCOCCOCCOCCOCCn4cc(CCCOc5cccc(-c6c(C(=O)Nc7ccccc7)c(C(C)C)n(CC[C@@H](O)C[C@@H](O)CC(=O)O)c6-c6ccc(F)cc6)c5)nn4)c3C2=O)C1=O` (stereo partly specified), the DC50 is above 3000 nM. Take `CC(C)c1c(C(=O)Nc2ccccc2)c(-c2cccc(OCCCc3cn(CCOCC#Cc4cccc5c4CN(C4CCC(=O)NC4=O)C5=O)nn3)c2)c(-c2ccc(F)cc2)n1CC[C@@H](O)C[C@@H](O)CC(=O)O` (stereo partly specified): the DC50 is above 3000 nM. For `CC(C)c1c(C(=O)Nc2ccccc2)c(-c2cccc(OCCCc3cn(CCCCCCOCC#Cc4cccc5c4CN(C4CCC(=O)NC4=O)C5=O)nn3)c2)c(-c2ccc(F)cc2)n1CC[C@@H](O)C[C@@H](O)CC(=O)O` (stereo partly specified), the DC50 turned out to be 200 nM.

With `CC(C)c1c(C(=O)Nc2ccccc2)c(-c2cccc(OCCCCc3cn(CCOCCOCCNc4cccc5c4C(=O)N(C4CCC(=O)NC4=O)C5=O)nn3)c2)c(-c2ccc(F)cc2)n1CC[C@@H](O)C[C@@H](O)CC(=O)O` (stereo partly specified), the DC50 is above 3000 nM. For `CC(C)c1c(C(=O)Nc2ccccc2)c(-c2cccc(OCCCc3cn(CCOCCOCCNc4cccc5c4C(=O)N(C4CCC(=O)NC4=O)C5=O)nn3)c2)c(-c2ccc(F)cc2)n1CC[C@@H](O)C[C@@H](O)CC(=O)O` (stereo partly specified), the half-maximal degradation concentration (DC50) is above 3000 nM.

For `CC(C)c1c(C(=O)Nc2ccccc2)c(-c2cccc(OCCCCc3cn(CCOCCOCCOCCNc4ccc5c(c4)C(=O)N(C4CCC(=O)NC4=O)C5=O)nn3)c2)c(-c2ccc(F)cc2)n1CC[C@@H](O)C[C@@H](O)CC(=O)O` (stereo partly specified), the DC50 is above 3000 nM.

In the case of `CC(C)c1c(C(=O)Nc2ccccc2)c(-c2cccc(OCCCCCc3cn(CCOCCOCCNc4cccc5c4C(=O)N(C4CCC(=O)NC4=O)C5=O)nn3)c2)c(-c2ccc(F)cc2)n1CC[C@@H](O)C[C@@H](O)CC(=O)O` (stereo partly specified), the 50% degradation concentration (DC50) was above 3000 nM. With `CC(C)c1c(C(=O)Nc2ccccc2)c(-c2cccc(OCCCc3cn(CCCOCC#Cc4cccc5c4CN(C4CCC(=O)NC4=O)C5=O)nn3)c2)c(-c2ccc(F)cc2)n1CC[C@@H](O)C[C@@H](O)CC(=O)O` (stereo partly specified), the DC50 is above 3000 nM. On to `CC(C)c1c(C(=O)Nc2ccccc2)c(-c2cccc(OCCCc3cn(CCOCCNc4cccc5c4C(=O)N(C4CCC(=O)NC4=O)C5=O)nn3)c2)c(-c2ccc(F)cc2)n1CC[C@@H](O)C[C@@H](O)CC(=O)O` (stereo partly specified), for which the DC50 was above 3000 nM.

Consider `CC(C)c1c(C(=O)Nc2ccccc2)c(-c2cccc(OCCCCCc3cn(CCOCCOCCOCCOCCNc4cccc5c4C(=O)N(C4CCC(=O)NC4=O)C5=O)nn3)c2)c(-c2ccc(F)cc2)n1CC[C@@H](O)C[C@@H](O)CC(=O)O` (stereo partly specified), for which the DC50 stood at 500 nM. Then `CC(C)c1c(C(=O)Nc2ccccc2)c(-c2cccc(OCCCCCc3cn(CCOCCOCCOCCOCCNc4ccc5c(c4)C(=O)N(C4CCC(=O)NC4=O)C5=O)nn3)c2)c(-c2ccc(F)cc2)n1CC[C@@H](O)C[C@@H](O)CC(=O)O` (stereo partly specified), with above 3000 nM; and `CC(C)c1c(C(=O)Nc2ccccc2)c(-c2cccc(OCCCc3cn(CCCCCOCC#Cc4cccc5c4CN(C4CCC(=O)NC4=O)C5=O)nn3)c2)c(-c2ccc(F)cc2)n1CC[C@@H](O)C[C@@H](O)CC(=O)O` (stereo partly specified), with 300 nM. `CC(C)c1c(C(=O)Nc2ccccc2)c(-c2cccc(OCCCCCc3cn(CCOCCOCCOCCOCCOCCNc4cccc5c4C(=O)N(C4CCC(=O)NC4=O)C5=O)nn3)c2)c(-c2ccc(F)cc2)n1CC[C@@H](O)C[C@@H](O)CC(=O)O` (stereo partly specified): the 50% degradation concentration (DC50) came out at 600 nM.

For the compound `CC(C)c1c(C(=O)Nc2ccccc2)c(-c2cccc(OCCCc3cn(CCOCCOCCOCCOCCOCCNc4cccc5c4C(=O)N(C4CCC(=O)NC4=O)C5=O)nn3)c2)c(-c2ccc(F)cc2)n1CC[C@@H](O)C[C@@H](O)CC(=O)O` (stereo partly specified), the DC50 stood at 200 nM. With `CC(C)c1c(C(=O)Nc2ccccc2)c(-c2cccc(OCCCc3cn(CCCCOCCCc4cccc5c4CN(C4CCC(=O)NC4=O)C5=O)nn3)c2)c(-c2ccc(F)cc2)n1CC[C@@H](O)C[C@@H](O)CC(=O)O` (stereo partly specified), the DC50 is above 3000 nM. Then `CC(C)c1c(C(=O)Nc2ccccc2)c(-c2cccc(OCCCCc3cn(CCOCCOCCOCCOCCOCCNc4cccc5c4C(=O)N(C4CCC(=O)NC4=O)C5=O)nn3)c2)c(-c2ccc(F)cc2)n1CC[C@@H](O)C[C@@H](O)CC(=O)O` (stereo partly specified), with above 3000 nM; and `CC(C)c1c(C(=O)Nc2ccccc2)c(-c2cccc(OCCCCc3cn(CCOCCNc4cccc5c4C(=O)N(C4CCC(=O)NC4=O)C5=O)nn3)c2)c(-c2ccc(F)cc2)n1CC[C@@H](O)C[C@@H](O)CC(=O)O` (stereo partly specified), with above 3000 nM; and `CC(C)c1c(C(=O)Nc2ccccc2)c(-c2cccc(OCCCCCc3cn(CCOCCNc4cccc5c4C(=O)N(C4CCC(=O)NC4=O)C5=O)nn3)c2)c(-c2ccc(F)cc2)n1CC[C@@H](O)C[C@@H](O)CC(=O)O` (stereo partly specified), with 3000 nM. Regarding `CC(C)c1c(C(=O)Nc2ccccc2)c(-c2cccc(OCCCc3cn(CCCCOCC#Cc4cccc5c4CN(C4CCC(=O)NC4=O)C5=O)nn3)c2)c(-c2ccc(F)cc2)n1CC[C@@H](O)C[C@@H](O)CC(=O)O` (stereo partly specified), the 50% degradation concentration (DC50) was above 3000 nM. For `CC(C)c1c(C(=O)Nc2ccccc2)c(-c2cccc(OCCCc3cn(CCOCCOCCOCCNc4cccc5c4C(=O)N(C4CCC(=O)NC4=O)C5=O)nn3)c2)c(-c2ccc(F)cc2)n1CC[C@@H](O)C[C@@H](O)CC(=O)O` (stereo partly specified), the DC50 was above 3000 nM. Consider `CC(C)c1c(C(=O)Nc2ccccc2)c(-c2cccc(OCCCCc3cn(CCOCCOCCOCCOCCNc4ccc5c(c4)C(=O)N(C4CCC(=O)NC4=O)C5=O)nn3)c2)c(-c2ccc(F)cc2)n1CC[C@@H](O)C[C@@H](O)CC(=O)O` (stereo partly specified), for which the DC50 was above 3000 nM. With `CC(C)c1c(C(=O)Nc2ccccc2)c(-c2cccc(OCCCc3cn(CCCCCCOCCCc4cccc5c4CN(C4CCC(=O)NC4=O)C5=O)nn3)c2)c(-c2ccc(F)cc2)n1CC[C@@H](O)C[C@@H](O)CC(=O)O` (stereo partly specified), the DC50 amounted to 500 nM. Consider `CC(C)c1c(C(=O)Nc2ccccc2)c(-c2cccc(OCCCc3cn(CCOCCCc4cccc5c4CN(C4CCC(=O)NC4=O)C5=O)nn3)c2)c(-c2ccc(F)cc2)n1CC[C@@H](O)C[C@@H](O)CC(=O)O` (stereo partly specified), for which the DC50 was above 3000 nM. Then `CC(C)c1c(C(=O)Nc2ccccc2)c(-c2cccc(OCCCc3cn(CCCCCOCCCc4cccc5c4CN(C4CCC(=O)NC4=O)C5=O)nn3)c2)c(-c2ccc(F)cc2)n1CC[C@@H](O)C[C@@H](O)CC(=O)O` (stereo partly specified), with 2300 nM.

In general, DC50 refers to the midpoint of the concentration-degradation curve.
